ChEMBL document CHEMBL3525906, “A comprehensive assessment of repaglinide metabolic pathways: impact of choice of in vitro system and relative enzyme contribution to in vitro clearance” (Drug Metab Dispos, 2012)

How the values were obtained:
[1] = Drug metabolism in human hepatic S9 fraction assessed as 3'-hydroxy repaglinide formation measured per mg of protein at 0.5 to 150 uM by LC-MS/MS method; format: ADME, Liver; conditions: s9, 150 µM
[2] = Drug metabolism in human hepatic S9 fraction assessed as 3'-hydroxy repaglinide formation by LC-MS/MS method; format: ADME, Liver
Cytochrome P450 3A5 [3] = target: T1, Cytochrome P450 3A5 (Homo sapiens, UniProt P20815); experiment: Activity of human recombinant CYP3A5 expressed in insect cells assessed as enzyme-mediated 3'-hydroxy repaglinide formation by LC-MS/MS method; format: ADME
T1 sequence (P20815 whole entry): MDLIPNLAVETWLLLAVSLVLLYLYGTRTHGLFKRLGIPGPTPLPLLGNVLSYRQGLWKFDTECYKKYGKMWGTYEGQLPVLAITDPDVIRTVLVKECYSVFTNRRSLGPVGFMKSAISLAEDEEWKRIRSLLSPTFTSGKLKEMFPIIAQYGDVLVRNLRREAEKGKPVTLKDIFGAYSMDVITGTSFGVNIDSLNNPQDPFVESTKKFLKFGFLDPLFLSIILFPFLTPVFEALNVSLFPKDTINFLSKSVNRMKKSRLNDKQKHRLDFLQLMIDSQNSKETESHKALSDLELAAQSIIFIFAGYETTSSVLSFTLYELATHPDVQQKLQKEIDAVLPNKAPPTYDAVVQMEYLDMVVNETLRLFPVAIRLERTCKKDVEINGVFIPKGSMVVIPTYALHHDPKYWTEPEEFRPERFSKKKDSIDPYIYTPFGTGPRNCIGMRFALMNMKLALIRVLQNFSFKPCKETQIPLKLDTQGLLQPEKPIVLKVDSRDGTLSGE
In short: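 Recombinant P450 (CYP2C8 50, CYP3A4 30, CYP3A5 100; units not given) incubated 10 min at 37°C with repaglinide (8 concentrations, 0.5–150 μM) in 0.1 M phosphate pH 7.4, 10 mM MgCl2, NADPH-regenerating system (1 mM NADP+, isocitrate/isocitrate dehydrogenase). Quenched with ice-cold methanol plus indomethacin internal standard. M1, M2, M4 quantified by LC-MS/MS against authentic standards. Michaelis-Menten fit; mean ± SD, n=3.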

Hepatocyte = experiment: Unbound intrinsic clearance in human hepatocytes assessed as 3'-hydroxy repaglinide formation measured per 10^6 cells at 0.5 to 150 uM by LC-MS/MS method; format: ADME, cell-based
Liver microsome [4] = experiment: Unbound intrinsic clearance in human liver microsomes assessed as 3'-hydroxy repaglinide formation measured per mg of protein at 0.5 to 150 uM by LC-MS/MS method; format: ADME
In short: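 Pooled HLM, 0.3 mg/ml, in 0.1 M phosphate pH 7.4 with 10 mM MgCl2 and NADPH regenerating system. Repaglinide at 8 levels, 0.5-150 μM; 37°C, 10 min. Metabolites by LC-MS/MS against authentic standards; fu_inc 0.85. Duplicates on three occasions.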

Cytochrome P450 3A5 [5] = target: T1, Cytochrome P450 3A5; experiment: Unbound intrinsic clearance in human recombinant CYP3A5 expressed in insect cells assessed as enzyme-mediated 3'-hydroxy repaglinide formation per nanomole of protein at 0.5 to 150 uM by LC-MS/MS method; format: ADME
Cytochrome P450 2C8 = target: T2, Cytochrome P450 2C8 (Homo sapiens, UniProt P10632); experiment: Fraction metabolism via CYP2C8 in human hepatic S9 fraction; format: ADME, Liver
T2 sequence (P10632 whole entry): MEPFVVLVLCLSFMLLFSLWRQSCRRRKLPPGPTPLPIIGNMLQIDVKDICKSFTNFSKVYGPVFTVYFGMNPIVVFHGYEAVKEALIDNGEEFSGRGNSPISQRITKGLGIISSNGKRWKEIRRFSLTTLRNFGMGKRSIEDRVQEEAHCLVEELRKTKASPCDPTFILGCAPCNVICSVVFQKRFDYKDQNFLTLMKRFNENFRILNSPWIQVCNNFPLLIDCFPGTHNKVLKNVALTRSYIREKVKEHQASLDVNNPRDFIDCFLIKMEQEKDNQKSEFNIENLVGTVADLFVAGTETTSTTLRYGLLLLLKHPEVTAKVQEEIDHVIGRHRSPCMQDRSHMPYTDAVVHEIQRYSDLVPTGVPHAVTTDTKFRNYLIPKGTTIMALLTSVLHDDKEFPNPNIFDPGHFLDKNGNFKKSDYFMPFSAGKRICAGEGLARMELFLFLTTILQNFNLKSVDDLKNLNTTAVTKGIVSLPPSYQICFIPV

Cytochrome P450 3A4 [6] = target: T3, Cytochrome P450 3A4 (Homo sapiens, UniProt P08684); experiment: Fraction metabolism via CYP3A4 in human hepatic S9 fraction; format: ADME, Liver
T3 sequence (P08684 whole entry): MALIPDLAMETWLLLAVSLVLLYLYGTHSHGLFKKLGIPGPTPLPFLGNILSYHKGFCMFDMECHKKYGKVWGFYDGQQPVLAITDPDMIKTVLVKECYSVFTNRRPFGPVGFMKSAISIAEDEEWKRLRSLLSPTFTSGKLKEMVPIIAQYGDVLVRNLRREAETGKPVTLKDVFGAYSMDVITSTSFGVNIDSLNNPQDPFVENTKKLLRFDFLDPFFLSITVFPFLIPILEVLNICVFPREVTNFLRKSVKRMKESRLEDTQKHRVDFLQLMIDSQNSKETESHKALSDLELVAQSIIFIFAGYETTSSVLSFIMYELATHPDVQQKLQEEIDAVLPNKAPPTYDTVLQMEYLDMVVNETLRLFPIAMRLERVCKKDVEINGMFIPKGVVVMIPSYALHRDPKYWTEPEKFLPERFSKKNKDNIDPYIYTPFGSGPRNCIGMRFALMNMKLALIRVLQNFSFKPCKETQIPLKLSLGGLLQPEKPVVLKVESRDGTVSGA

[7] = Fraction metabolism via UGT in human hepatic S9 fraction; format: ADME, Liver
Cytochrome P450 3A4 [8] = target: T3, Cytochrome P450 3A4; experiment: Fraction metabolism via CYP3A4 in human liver microsomes; format: ADME
[9] = Half life in type 2 diabetes patient; format: ADME, organism-based; conditions: human, in vivo
Homo sapiens [10] = species on record: Homo sapiens; experiment: Drug metabolism in human patient assessed as fold change in metabolite M2/M1 AUC ratio at 0.25 mg co-treated with montelukast relative to montelukast non-treated patient; format: ADME, organism-based; conditions: in vivo
Homo sapiens [11] = species on record: Homo sapiens; experiment: Drug metabolism in human patient assessed as fold change in metabolite M2/M1 AUC ratio at 0.25 mg co-treated with telithromycin and montelukast relative to telithromycin and montelukast non-treated patient; format: ADME, organism-based; conditions: in vivo
Homo sapiens [12] = species on record: Homo sapiens; experiment: Drug metabolism in human patient assessed as fold change in metabolite M2/M4 AUC ratio at 0.25 mg co-treated with atorvastatin relative to atorvastatin non-treated patient; format: ADME, organism-based; conditions: in vivo
Homo sapiens [13] = species on record: Homo sapiens; experiment: Drug metabolism in variable SLCO1B1 genotype containing human patient assessed as fold change in metabolite M2/M4 AUC ratio at 0.25 mg co-treated with gemfibrozil relative to gemfibrozil non-treated patient; format: ADME, organism-based; conditions: in vivo
Homo sapiens [14] = species on record: Homo sapiens; experiment: Drug metabolism in human patient assessed as fold change in metabolite M2/M4 AUC ratio at 0.25 mg co-treated with telithromycin relative to telithromycin non-treated patient; format: ADME, organism-based; conditions: in vivo
Homo sapiens [15] = species on record: Homo sapiens; experiment: Drug metabolism in human patient assessed as fold change in metabolite M2/M4 AUC ratio at 0.25 mg co-treated with montelukast relative to montelukast non-treated patient; format: ADME, organism-based; conditions: in vivo
Homo sapiens [16] = species on record: Homo sapiens; experiment: Drug metabolism in human patient assessed as fold change in metabolite M2/M4 AUC ratio at 0.25 mg co-treated with telithromycin and montelukast relative to telithromycin and montelukast non-treated patient; format: ADME, organism-based; conditions: in vivo
Homo sapiens [17] = species on record: Homo sapiens; experiment: Ratio of AUC in human patient at 0.25 mg to AUC in human patient at 0.25 mg co-treated with gemfibrozil; format: ADME, organism-based; conditions: in vivo
Homo sapiens [18] = species on record: Homo sapiens; experiment: Ratio of AUC in human patient at 0.25 mg to AUC in human patient at 0.25 mg co-treated with atorvastatin; format: ADME, organism-based; conditions: in vivo
Homo sapiens [19] = species on record: Homo sapiens; experiment: Ratio of AUC in human patient at 0.25 mg to AUC in human patient at 0.25 mg co-treated with telithromycin and montelukast; format: ADME, organism-based; conditions: in vivo
Homo sapiens [20] = species on record: Homo sapiens; experiment: Ratio of AUC in human patient at 0.25 mg to AUC in human patient at 0.25 mg co-treated with clarithromycin; format: ADME, organism-based; conditions: in vivo
Homo sapiens [21] = species on record: Homo sapiens; experiment: Drug metabolism in human patient assessed as fold change in metabolite M2/M1 AUC ratio at 0.25 mg co-treated with gemfibrozil on various time intervals relative to gemfibrozil non-treated patient; format: ADME, organism-based; conditions: in vivo
Homo sapiens [22] = species on record: Homo sapiens; experiment: Drug metabolism in human patient assessed as fold change in metabolite M2/M1 AUC ratio at 0.25 mg co-treated with atorvastatin relative to atorvastatin non-treated patient; format: ADME, organism-based; conditions: in vivo
Liver microsome [23] = experiment: Drug metabolism in human liver microsomes assessed as 2-despiperidyl-2-amino repaglinide formation by LC-MS/MS method; format: ADME
[24] = Unbound intrinsic clearance in human hepatic S9 fraction assessed as 2-despiperidyl-2-amino repaglinide formation measured per mg of protein at 0.5 to 150 uM by LC-MS/MS method; format: ADME, tissue-based, Liver; conditions: s9, 150 µM
Cytochrome P450 3A4 [25] = target: T3, Cytochrome P450 3A4; experiment: Unbound intrinsic clearance in human recombinant CYP3A4 expressed in insect cells assessed as enzyme-mediated 2-despiperidyl-2-amino repaglinide formation per nanomole of protein at 0.5 to 150 uM by LC-MS/MS method; format: ADME
[26] = Drug metabolism in human hepatic S9 fraction assessed as glucuronide formation measured per mg of protein at 0.5 to 150 uM by LC-MS/MS method; format: ADME, Liver; conditions: s9, 150 µM
[27] = Unbound intrinsic clearance in human hepatic S9 fraction assessed as glucuronide formation measured per mg of protein at 0.5 to 150 uM by LC-MS/MS method; format: ADME, tissue-based, Liver; conditions: s9, 150 µM
Liver microsome [28] = experiment: Drug metabolism in human liver microsomes assessed as 2-despiperidyl-2-(5-carboxypentylamine) repaglinide formation measured per mg of protein at 0.5 to 150 uM by LC-MS/MS method; format: ADME

## CCOc1cc(CC(=O)N[C@@H](CC(C)C)c2ccccc2N2CCCCC2)ccc1C(=O)O [REPAGLINIDE]
[1]
  Vmax: 18 pmol/min/mg
[2]
  Km: 13 µM
Cytochrome P450 3A5 [3]
  Km: ≥ 150 µM
Hepatocyte
  CL free: 2.4 uL/min/10^6cells
Liver microsome [4]
  CL free: 18 µL/min/mg
Cytochrome P450 3A5 [5]
  CL free: 0.19 µL/min/nmol
Cytochrome P450 2C8
  Fm: 0.41
Cytochrome P450 3A4 [6]
  Fm: 0.39
[7]
  Fm: 0.2
Cytochrome P450 3A4 [8]
  Fm: 0.2
[9]
  half-life: 1 h
Homo sapiens [10]
  fold change (FC): 1.1
Homo sapiens [11]
  fold change (FC): 4.3
Homo sapiens [12]
  fold change (FC): 0.87
Homo sapiens [13]
  fold change (FC): 6.4
Homo sapiens [14]
  fold change (FC): 0.8
Homo sapiens [15]
  fold change (FC): 0.98
Homo sapiens [16]
  fold change (FC): 0.82
Homo sapiens [17]
  Ratio: 8.1
Homo sapiens [18]
  Ratio: 1.2
Homo sapiens [19]
  Ratio: 1.9
Homo sapiens [20]
  Ratio: 1.4
Homo sapiens [21]
  fold change (FC): 0.39
Homo sapiens [22]
  fold change (FC): 1.05
Liver microsome [23]
  Km: 47 µM
[24]
  CL free: 0.76 µL/min/mg
Cytochrome P450 3A4 [25]
  CL free: 120 µL/min/nmol
[26]
  Vmax: 46 pmol/min/mg
[27]
  CL free: 1.8 µL/min/mg
Liver microsome [28]
  Vmax: 28 pmol/min/mg
